Converted amounts (≈) assume the structure as drawn. The source made the active and inactive calls. No cut-off for these calls is given here.
Tests used:
Moraxella catarrhalis [1] = assay: Antibacterial activity against beta-lactamase producing Moraxella catarrhalis isolate 1 after 48 hrs incubation by microdilution broth method; format: functional; conditions: isolate 1, 48 h
Summary of the method: (§1)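 Broth microdilution followed CLSI guidelines. Compound was dissolved in 95% ethanol, diluted at least 10-fold into Mueller-Hinton broth, then serially two-fold diluted from 500 to 15.6 μg/mL. Actively growing culture was added at 5 × 10^5 cells/mL. Plates ran 48 h at 37 °C, scored for visible growth at 24 and 48 h. MIC was the lowest concentration without growth. For MBC, 10 μL from each clear well was plated on MH agar. Controls were ethanol and penicillin. Triplicate.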

Moraxella catarrhalis [2] = assay: Antibacterial activity against beta-lactamase producing Moraxella catarrhalis isolate 2 after 48 hrs incubation by microdilution broth method; format: functional; conditions: isolate 2, 48 h; summary of the method: as §1
Moraxella catarrhalis [3] = assay: Antibacterial activity against beta-lactamase producing Moraxella catarrhalis isolate 3 after 48 hrs incubation by microdilution broth method; format: functional; conditions: isolate 3, 48 h; summary of the method: as §1
Moraxella catarrhalis [4] = assay: Antibacterial activity against beta-lactamase producing Moraxella catarrhalis isolate 4 after 48 hrs incubation by microdilution broth method; format: functional; conditions: isolate 4, 48 h; summary of the method: as §1
Moraxella catarrhalis [5] = assay: Antibacterial activity against beta-lactamase producing Moraxella catarrhalis isolate 5 after 48 hrs incubation by microdilution broth method; format: functional; conditions: isolate 5, 48 h; summary of the method: as §1
Moraxella catarrhalis [6] = assay: Antibacterial activity against beta-lactamase producing Moraxella catarrhalis isolate 6 after 48 hrs incubation by microdilution broth method; format: functional; conditions: isolate 6, 48 h; summary of the method: as §1
[7] = test system: Mycobacterium tuberculosis; assay: Antimycobacterial activity against wild type Mycobacterium tuberculosis H37Rv by Alamar blue assay; format: functional
Escherichia coli [8] = assay: Antibacterial activity against non-beta-lactamase producing Escherichia coli ATCC 25922 at 10 ug/disc after overnight incubation by disc diffusion assay; format: functional, organism-based
Summary of the method: (§2)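 Isolates were held at −80 °C. Five colonies were suspended in Mueller-Hinton broth to a 0.5 McFarland density and swabbed onto MH agar. Discs carried 10 μg compound, applied in methanol and dried at room temperature. Plates were incubated overnight at 37 °C, and the zone of inhibition was measured in mm from the disc edge. Controls were methanol-only and penicillin discs. Run blinded, in triplicate.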

Pseudomonas aeruginosa [9] = assay: Antibacterial activity against non-beta-lactamase producing Pseudomonas aeruginosa ATCC 27853 at 10 ug/disc after overnight incubation by disc diffusion assay; format: functional, organism-based; summary of the method: as §2
Staphylococcus aureus [10] = assay: Antibacterial activity against non-beta-lactamase producing Staphylococcus aureus ATCC 25923 at 10 ug/disc after overnight incubation by disc diffusion assay; format: functional, organism-based; summary of the method: as §2
Enterococcus faecalis [11] = assay: Antibacterial activity against non-beta-lactamase producing Enterococcus faecalis ATCC 29212 at 10 ug/disc after overnight incubation by disc diffusion assay; format: functional, organism-based; summary of the method: as §2
Escherichia coli [12] = assay: Antibacterial activity against non-beta-lactamase producing Escherichia coli ATCC 25922 after 48 hrs by microdilution broth method; format: functional, organism-based; summary of the method: as §1
Pseudomonas aeruginosa [13] = assay: Antibacterial activity against non-beta-lactamase producing Pseudomonas aeruginosa ATCC 27853 after 48 hrs by microdilution broth method; format: functional, organism-based; summary of the method: as §1
Staphylococcus aureus [14] = assay: Antibacterial activity against non-beta-lactamase producing Staphylococcus aureus ATCC 25923 after 48 hrs by microdilution broth method; format: functional, organism-based; summary of the method: as §1
Enterococcus faecalis [15] = assay: Antibacterial activity against non-beta-lactamase producing Enterococcus faecalis ATCC 29212 after 48 hrs by microdilution broth method; format: functional, organism-based; summary of the method: as §1
Moraxella catarrhalis [16] = assay: Antibacterial activity against beta-lactamase producing Moraxella catarrhalis isolate 1 at 10 ug/disc after overnight incubation by disc diffusion assay; format: functional; summary of the method: as §2
Moraxella catarrhalis [17] = assay: Antibacterial activity against beta-lactamase producing Moraxella catarrhalis isolate 2 at 10 ug/disc after overnight incubation by disc diffusion assay; format: functional; conditions: for zone of inhibition at 10 µg/disc: read-out: IZ; summary of the method: as §2
Moraxella catarrhalis [18] = assay: Antibacterial activity against beta-lactamase producing Moraxella catarrhalis isolate 3 at 10 ug/disc after overnight incubation by disc diffusion assay; format: functional; conditions: for zone of inhibition at 10 µg/disc: read-out: IZ; summary of the method: as §2
Moraxella catarrhalis [19] = assay: Antibacterial activity against beta-lactamase producing Moraxella catarrhalis isolate 4 at 10 ug/disc after overnight incubation by disc diffusion assay; format: functional; conditions: for zone of inhibition at 10 µg/disc: read-out: IZ; summary of the method: as §2
Moraxella catarrhalis [20] = assay: Antibacterial activity against beta-lactamase producing Moraxella catarrhalis isolate 5 at 10 ug/disc after overnight incubation by disc diffusion assay; format: functional; conditions: for zone of inhibition at 10 µg/disc: read-out: IZ; summary of the method: as §2
Moraxella catarrhalis [21] = assay: Antibacterial activity against beta-lactamase producing Moraxella catarrhalis isolate 1 at 10 ug/disc after overnight incubation by disc diffusion assay in presence of 1 mol equiv of glutathione; format: functional
Moraxella catarrhalis [22] = assay: Antibacterial activity against beta-lactamase producing Moraxella catarrhalis isolate 2 at 10 ug/disc after overnight incubation by disc diffusion assay in presence of 1 mol equiv of glutathione; format: functional; conditions: read-out: IZ
Moraxella catarrhalis [23] = assay: Antibacterial activity against beta-lactamase producing Moraxella catarrhalis isolate 3 at 10 ug/disc after overnight incubation by disc diffusion assay in presence of 1 mol equiv of glutathione; format: functional; conditions: read-out: IZ
Moraxella catarrhalis [24] = assay: Antibacterial activity against beta-lactamase producing Moraxella catarrhalis isolate 4 at 10 ug/disc after overnight incubation by disc diffusion assay in presence of 1 mol equiv of glutathione; format: functional; conditions: read-out: IZ
Moraxella catarrhalis [25] = assay: Antibacterial activity against beta-lactamase producing Moraxella catarrhalis isolate 5 at 10 ug/disc after overnight incubation by disc diffusion assay in presence of 1 mol equiv of glutathione; format: functional; conditions: read-out: IZ
Moraxella catarrhalis [26] = assay: Antibacterial activity against beta-lactamase producing Moraxella catarrhalis isolate 6 at 10 ug/disc after overnight incubation by disc diffusion assay in presence of 1 mol equiv of glutathione; format: functional; conditions: read-out: IZ
Moraxella catarrhalis [27] = assay: Antibacterial activity against beta-lactamase producing Moraxella catarrhalis isolate 6 at 10 ug/disc after overnight incubation by disc diffusion assay; format: functional; conditions: read-out: IZ; summary of the method: as §2
Moraxella catarrhalis [28] = assay: Antibacterial activity against beta-lactamase producing Moraxella catarrhalis isolate 2 at 500 ug/ml after overnight incubation by disc diffusion assay; format: functional, organism-based
Moraxella catarrhalis [29] = assay: Antibacterial activity against beta-lactamase producing Moraxella catarrhalis isolate 3 at 500 ug/ml after overnight incubation by disc diffusion assay; format: functional, organism-based
Moraxella catarrhalis [30] = assay: Antibacterial activity against beta-lactamase producing Moraxella catarrhalis isolate 4 at 500 ug/ml after overnight incubation by disc diffusion assay; format: functional, organism-based
Moraxella catarrhalis [31] = assay: Antibacterial activity against beta-lactamase producing Moraxella catarrhalis isolate 5 at 500 ug/ml after overnight incubation by disc diffusion assay; format: functional, organism-based
Moraxella catarrhalis [32] = assay: Antibacterial activity against beta-lactamase producing Moraxella catarrhalis isolate 6 at 500 ug/ml after overnight incubation by disc diffusion assay; format: functional, organism-based
[33] = test system: Mycobacterium tuberculosis; assay: Antimycobacterial activity against wild type Mycobacterium tuberculosis H37Rv at 200 ug/ml by Alamar blue assay; format: functional, organism-based

Structure (SMILES) | MBC (Moraxella catarrhalis [1]) [µg/mL] | MBC (Moraxella catarrhalis [2]) [µg/mL] | MBC (Moraxella catarrhalis [3]) [µg/mL] | MBC (Moraxella catarrhalis [4]) [µg/mL] | MBC (Moraxella catarrhalis [5]) [µg/mL] | MBC (Moraxella catarrhalis [6]) [µg/mL] | MBC [7] [µg/mL] | Activity (Escherichia coli [8]) | Activity (Pseudomonas aeruginosa [9]) | Activity (Staphylococcus aureus [10]) | Activity (Enterococcus faecalis [11]) | Activity (Escherichia coli [12]) | Activity (Pseudomonas aeruginosa [13]) | Activity (Staphylococcus aureus [14]) | Activity (Enterococcus faecalis [15]) | inhibition zone (IZ) (Moraxella catarrhalis [16]) | zone of inhibition at 10 µg/disc (Moraxella catarrhalis [17]) [mm] | zone of inhibition at 10 µg/disc (Moraxella catarrhalis [18]) [mm] | zone of inhibition at 10 µg/disc (Moraxella catarrhalis [19]) [mm] | zone of inhibition at 10 µg/disc (Moraxella catarrhalis [20]) [mm] | further results
O=C1CC(Sc2ccc(O)cc2)N1 (racemic) | > 500 | < 15.6 | < 15.6 | < 15.6 | < 15.6 | < 15.6 | > 200 | inactive | inactive | inactive | inactive | inactive | inactive | inactive | inactive | – | – | – | – | – | –
CC(=O)SC1CC(=O)N1S(=O)(=O)O (racemic) | – | – | – | – | – | – | – | inactive | inactive | inactive | inactive | inactive | inactive | inactive | inactive | inactive | 12 | 17 | 12 | 17 | inhibition zone (IZ) (Moraxella catarrhalis [21]): inactive; zone of inhibition at 10 µg/disc (Moraxella catarrhalis [22]): 11 mm; zone of inhibition at 10 µg/disc (Moraxella catarrhalis [23]): 12 mm; zone of inhibition at 10 µg/disc (Moraxella catarrhalis [24]): 14 mm; zone of inhibition at 10 µg/disc (Moraxella catarrhalis [25]): 18 mm; zone of inhibition at 10 µg/disc (Moraxella catarrhalis [26]): 12 mm; zone of inhibition at 10 µg/disc (Moraxella catarrhalis [27]): 11 mm
O=C1CC(Sc2cccs2)N1 (racemic) | > 500 | > 500 | 500 (≈ 2700 µM) | 500 (≈ 2700 µM) | 500 (≈ 2700 µM) | > 500 | 100 (≈ 540 µM) | inactive | inactive | inactive | inactive | inactive | inactive | inactive | inactive | inactive | – | – | – | – | inhibition zone (IZ) (Moraxella catarrhalis [17]): inactive; inhibition zone (IZ) (Moraxella catarrhalis [18]): inactive; inhibition zone (IZ) (Moraxella catarrhalis [19]): inactive; inhibition zone (IZ) (Moraxella catarrhalis [20]): inactive
O=C1CC(Sc2cccs2)N1S(=O)(=O)O (racemic) | – | – | – | – | – | – | – | inactive | inactive | inactive | inactive | inactive | inactive | inactive | inactive | inactive | – | – | – | – | inhibition zone (IZ) (Moraxella catarrhalis [17]): inactive; inhibition zone (IZ) (Moraxella catarrhalis [18]): inactive; inhibition zone (IZ) (Moraxella catarrhalis [19]): inactive; inhibition zone (IZ) (Moraxella catarrhalis [20]): inactive; antibacterial activity (active/not active) (Moraxella catarrhalis [28]): Active; antibacterial activity (active/not active) (Moraxella catarrhalis [29]): Active; antibacterial activity (active/not active) (Moraxella catarrhalis [30]): Active; antibacterial activity (active/not active) (Moraxella catarrhalis [31]): Active; antibacterial activity (active/not active) (Moraxella catarrhalis [32]): Active; antimycobacterial activity (active/not active) [33]: Active
CC(=O)SC1CC(=O)N1 (racemic) | – | – | – | – | – | – | – | inactive | inactive | inactive | inactive | inactive | inactive | inactive | inactive | – | 20 | 24 | 26 | 28 | zone of inhibition at 10 µg/disc (Moraxella catarrhalis [16]; read-out: IZ): 19 mm; zone of inhibition at 10 µg/disc (Moraxella catarrhalis [21]; read-out: IZ): 16 mm; zone of inhibition at 10 µg/disc (Moraxella catarrhalis [22]): 19 mm; zone of inhibition at 10 µg/disc (Moraxella catarrhalis [23]): 19 mm; zone of inhibition at 10 µg/disc (Moraxella catarrhalis [24]): 22 mm; zone of inhibition at 10 µg/disc (Moraxella catarrhalis [25]): 24 mm; zone of inhibition at 10 µg/disc (Moraxella catarrhalis [26]): 19 mm; zone of inhibition at 10 µg/disc (Moraxella catarrhalis [27]): 20 mm

Source: ChEMBL document CHEMBL1914320, “C4-alkylthiols with activity against Moraxella catarrhalis and Mycobacterium tuberculosis” (Bioorg Med Chem, 2011)
